Results from ChEMBL document CHEMBL2086225, “Demethylwedelolactone derivatives inhibit invasive growth in vitro and lung metastasis of MDA-MB-231 breast cancer cells in nude mice” (Eur J Med Chem, 2012).
The source made the active and inactive calls. The rule behind the calls is not given here.

Experiments:
[1] = system: MDA-MB-231; test: Downregulation of MMP2 in human MDA-MB-231 cells at 10 uM by Western blot analysis; type: functional, cell-based
How it was run: (§1)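 MDA-MB-231 cells in DMEM with 10% FBS at 37 °C were treated for 12 h. Whole-cell lysates were made in RIPA buffer (pH 7.5) at 4 °C, then SDS-PAGE, nitrocellulose transfer, and immunoblotting for MMP-2 and MMP-9, with β-actin as loading control. Detection was by HRP secondary antibody and chemiluminescence. Relative band density was quantified by densitometry.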

[2] = system: MDA-MB-231; test: Downregulation of MMP9 in human MDA-MB-231 cells at 10 uM by Western blot analysis; type: functional, cell-based; how it was run: as §1
[3] = target: Matrix metalloproteinase-9 (Homo sapiens) (UniProt P14780); test: Inhibition of MMP9 in human MDA-MB-231 cells at 20 uM up to 12 hrs by gelatin-zymogrphy; type: cell-based
How it was run: (§2)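 Cells seeded at 4 × 10^5 cells/ml overnight, exposed to 20 µM for 0–12 h. Conditioned media run on 8% SDS-PAGE containing 0.1% gelatin (150 V, 3 h), SDS removed with 2% Triton X-100 washes, gels incubated in 10 mM CaCl2, 40 mM Tris-HCl pH 8.0 for 16 h at 37 °C, Coomassie-stained.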

[4] = target: T1, NF-kappa-B inhibitor alpha (Homo sapiens) (UniProt P25963); test: Inhibition of IkappaBalpha phosphorylation in human MDA-MB-231 cells after 12 hrs by Western blot analysis; type: cell-based
T1 sequence (whole entry): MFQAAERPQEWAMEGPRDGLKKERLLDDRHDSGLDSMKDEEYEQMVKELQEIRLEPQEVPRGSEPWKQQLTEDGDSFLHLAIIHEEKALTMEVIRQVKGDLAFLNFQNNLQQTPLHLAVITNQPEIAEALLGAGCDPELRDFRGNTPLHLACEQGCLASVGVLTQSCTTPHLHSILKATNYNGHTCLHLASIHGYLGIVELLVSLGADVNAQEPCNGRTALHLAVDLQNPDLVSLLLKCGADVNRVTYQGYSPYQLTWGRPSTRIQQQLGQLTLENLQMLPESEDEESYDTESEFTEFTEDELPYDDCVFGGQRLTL
How it was run: (§3)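 For the time course, cells exposed to 20 µM for various times; for dose response, 5, 10 or 20 µM for 12 h. Lysates immunoblotted with phospho-IκB-α and total IκB-α antibodies, HRP secondary, chemiluminescence detection, densitometry.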

[5] = system: MDA-MB-231; test: Upregulation of TIMP1 expression in human MDA-MB-231 cells at 0.2 to 0.8 uM after 12 hrs by Western blot analysis; type: functional, cell-based
[6] = system: MDA-MB-231; test: Cytotoxicity against human MDA-MB-231 cells at 25 to 100 uM after 24 hrs by MTT assay; type: functional, cell-based
How it was run: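 Cells seeded at 5 × 10^4/well, grown 24 h in complete medium, exposed 0–100 µM for 24 h (control 0.2% DMSO). Medium replaced, MTT added for 4 h, formazan dissolved in DMSO, absorbance read at 570 nm.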

[7] = system: MDA-MB-231; test: Antiinvasive activity against human MDA-MB-231 cells xenografted in athymic nude BALB/c mouse assessed as decrease in lung size at 5 and 20 mg/kg, ip administered 3 times per week starting 1 week prior to xenografting measured after 5 weeks relative to control; type: functional, organism-based; design: dose 20 mg/kg
How it was run: (§4)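 Female six-week-old BALB/c-nu mice (n = 6/group) dosed i.p. 3 times/week for 5 weeks (100 µl vehicle, or PBS). After 1 week, 1 × 10^6 cells injected into tail vein. Mice euthanized 4 weeks post-injection; lungs photographed, weighed, and H&E/hematoxylin sections examined for tumor cells. Means ± SD; one-way ANOVA with Dunnett's test.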

[8] = system: MDA-MB-231; test: Upregulation of TIMP2 expression in human MDA-MB-231 cells at 1.1 to 3.6 uM after 12 hrs by Western blot analysis; type: functional, cell-based
[9] = system: MDA-MB-231; test: Antimetastatic activity against human MDA-MB-231 cells assessed as inhibition of wound closure activity up to 20 uM at 12 hrs by scratch motility assay; type: functional, cell-based
[10] = target: Focal adhesion kinase 1 (Homo sapiens) (UniProt Q05397); test: Inhibition of FAK phosphorylation in human MDA-MB-231 cells after 12 hrs by Western blot analysis; type: cell-based
How it was run: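 Cells exposed 0–20 µM for 12 h; lysates in RIPA buffer immunoblotted with phospho-FAK, total FAK and β-actin antibodies; HRP secondary, chemiluminescence, densitometry.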

[11] = system: MDA-MB-231; test: Antimetastatic activity against human MDA-MB-231 cells assessed as inhibition of anchorage-independent colony formation after 21 days by inverted microscopy; type: functional, cell-based
How it was run: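 Cells pretreated 0–20 µM for 24 h, then 5 × 10^3 cells suspended in 0.33% agarose with 10% FBS over 0.5% agarose base layer; grown at 37 °C, 5% CO2. Colonies counted after 21 days under inverted microscope at 40×; 3 independent experiments, means ± SD.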

[12] = target: Mitogen-activated protein kinase; ERK1/ERK2 (Homo sapiens) (UniProt P27361+P28482); test: Inhibition of ERK 1/2 phosphorylation in human MDA-MB-231 cells at 5 to 20 uM after 12 hrs by Western blot analysis; type: cell-based
How it was run: (§5)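 Cells exposed to 5, 10 or 20 µM for 12 h; lysed in RIPA buffer (pH 7.5) with protease/phosphatase inhibitors. 50–100 µg protein run on SDS-PAGE, transferred to nitrocellulose, probed with phospho-specific and total antibodies (β-actin loading control), HRP secondary, ECL detection, densitometry.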

[13] = system: MDA-MB-231; test: Antiinvasive activity against human MDA-MB-231 cells assessed as F-actin reorganization at 20 uM incubated 24 hrs post-serum starvation measured after 12 hrs by TRITC-conjugated phalloidin staining method; type: functional, cell-based
How it was run: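 Cells seeded, serum-starved (0.1%) overnight, then exposed for 12 h in DMEM with 10% FBS. Fixed in 4% paraformaldehyde 10 min, permeabilized with 0.1% Triton X-100 5 min, F-actin stained with TRITC-phalloidin (500 ng/ml) 1 h; imaged by fluorescence microscopy at 100×.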

[14] = system: MDA-MB-231; test: Antiinvasive activity against human MDA-MB-231 cells pretreated for 12 hrs followed by compound-wash out measured after 12 hrs by Boyden chamber assay; type: functional, cell-based
How it was run: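 Cells pretreated 12 h, resuspended in serum-free medium (2 × 10^5 cells/ml) in upper chamber coated with Matrigel diluted 1:25; 10% FBS medium below. After 12 h, non-invaded cells removed; invaded cells methanol-fixed, Giemsa-stained, counted at 200× in 5 random fields per replicate (n = 4), averaged.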

[15] = system: MDA-MB-231; test: Antiinvasive activity against human MDA-MB-231 cells xenografted in athymic nude BALB/c mouse assessed as decrease in lung metastasis at 5 and 20 mg/kg, ip administered 3 times per week starting 1 week prior to xenografting measured after 5 weeks by hematoxylin-staining relative to control; type: functional, organism-based; design: dose 20 mg/kg; how it was run: as §4
[16] = system: SK-HEP1; test: Antiinvasive activity against human SKHEP1 cells; type: functional, cell-based
[17] = target: T1, NF-kappa-B inhibitor alpha (Homo sapiens); test: Inhibition of IkappaBalpha phosphorylation in human MDA-MB-231 cells at 5 to 20 uM after 3 to 24 hrs by Western blot analysis; type: cell-based; how it was run: as §3
[18] = system: MDA-MB-231; test: Downregulation of MMP9 expression in human MDA-MB-231 cells at 0.1 to 0.9 uM after 12 hrs by Western blot analysis; type: functional, cell-based
[19] = system: MDA-MB-231; test: Antiinvasive activity against human MDA-MB-231 cells xenografted in athymic nude BALB/c mouse assessed as decrease in lung weight at 5 and 20 mg/kg, ip administered 3 times per week starting 1 week prior to xenografting measured after 5 weeks relative to control; type: functional, organism-based; design: dose 20 mg/kg; how it was run: as §4
[20] = target: 72 kDa type IV collagenase (Homo sapiens) (UniProt P08253); test: Inhibition of MMP2 in human MDA-MB-231 cells at 20 uM up to 12 hrs by gelatin-zymogrphy; type: cell-based; how it was run: as §2
[21] = system: MDA-MB-231; test: Downregulation of MMP2 expression in human MDA-MB-231 cells at 5 to 20 uM after 12 hrs by Western blot analysis; type: functional, cell-based; how it was run: as §5
[22] = system: MDA-MB-231; test: Downregulation of MMP9 in human MDA-MB-231 cells at 50 uM by Western blot analysis; type: functional, cell-based
[23] = system: MDA-MB-231; test: Downregulation of MMP2 in human MDA-MB-231 cells at 50 uM by Western blot analysis; type: functional, cell-based
[24] = system: MDA-MB-231; test: Upregulation of TIMP2 expression in human MDA-MB-231 cells at 1 to 3.5 uM after 12 hrs by Western blot analysis; type: functional, cell-based
[25] = target: T1, NF-kappa-B inhibitor alpha (Homo sapiens); test: Inhibition of IkappaBalpha phosphorylation in human MDA-MB-231 cells at 5 to 20 uM after 12 to 24 hrs by Western blot analysis; type: cell-based
[26] = system: MDA-MB-231; test: Downregulation of MMP9 expression in human MDA-MB-231 cells at 0.5 to 1 uM after 12 hrs by Western blot analysis; type: functional, cell-based
[27] = system: MDA-MB-231; test: Upregulation of TIMP1 expression in human MDA-MB-231 cells at 0.5 to 1 uM after 12 hrs by Western blot analysis; type: functional, cell-based

Mitogen-activated protein kinase; ERK1/ERK2 (Homo sapiens), sequence (P27361 whole entry, looked up): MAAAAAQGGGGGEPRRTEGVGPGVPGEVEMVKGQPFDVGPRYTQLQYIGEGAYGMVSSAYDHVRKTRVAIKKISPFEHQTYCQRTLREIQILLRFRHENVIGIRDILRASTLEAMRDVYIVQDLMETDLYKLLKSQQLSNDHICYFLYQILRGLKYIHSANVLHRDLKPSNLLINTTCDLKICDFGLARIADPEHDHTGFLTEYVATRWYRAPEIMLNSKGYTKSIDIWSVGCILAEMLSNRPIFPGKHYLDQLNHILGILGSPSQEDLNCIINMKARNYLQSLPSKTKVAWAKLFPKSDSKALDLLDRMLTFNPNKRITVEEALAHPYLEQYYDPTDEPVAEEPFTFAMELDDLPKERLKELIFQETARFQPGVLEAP
Mitogen-activated protein kinase; ERK1/ERK2 (Homo sapiens), sequence (P28482 whole entry, looked up): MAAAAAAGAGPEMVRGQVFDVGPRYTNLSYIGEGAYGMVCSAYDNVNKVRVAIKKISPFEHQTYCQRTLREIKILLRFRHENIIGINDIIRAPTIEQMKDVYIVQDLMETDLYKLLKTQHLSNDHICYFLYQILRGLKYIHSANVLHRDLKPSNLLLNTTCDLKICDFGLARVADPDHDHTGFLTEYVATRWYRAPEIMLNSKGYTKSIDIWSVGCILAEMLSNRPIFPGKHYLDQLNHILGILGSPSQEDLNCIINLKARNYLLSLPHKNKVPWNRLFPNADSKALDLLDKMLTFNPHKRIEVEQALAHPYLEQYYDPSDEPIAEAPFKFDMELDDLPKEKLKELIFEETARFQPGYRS
Focal adhesion kinase 1 (Homo sapiens), sequence (Q05397 2-1052 limits assumed): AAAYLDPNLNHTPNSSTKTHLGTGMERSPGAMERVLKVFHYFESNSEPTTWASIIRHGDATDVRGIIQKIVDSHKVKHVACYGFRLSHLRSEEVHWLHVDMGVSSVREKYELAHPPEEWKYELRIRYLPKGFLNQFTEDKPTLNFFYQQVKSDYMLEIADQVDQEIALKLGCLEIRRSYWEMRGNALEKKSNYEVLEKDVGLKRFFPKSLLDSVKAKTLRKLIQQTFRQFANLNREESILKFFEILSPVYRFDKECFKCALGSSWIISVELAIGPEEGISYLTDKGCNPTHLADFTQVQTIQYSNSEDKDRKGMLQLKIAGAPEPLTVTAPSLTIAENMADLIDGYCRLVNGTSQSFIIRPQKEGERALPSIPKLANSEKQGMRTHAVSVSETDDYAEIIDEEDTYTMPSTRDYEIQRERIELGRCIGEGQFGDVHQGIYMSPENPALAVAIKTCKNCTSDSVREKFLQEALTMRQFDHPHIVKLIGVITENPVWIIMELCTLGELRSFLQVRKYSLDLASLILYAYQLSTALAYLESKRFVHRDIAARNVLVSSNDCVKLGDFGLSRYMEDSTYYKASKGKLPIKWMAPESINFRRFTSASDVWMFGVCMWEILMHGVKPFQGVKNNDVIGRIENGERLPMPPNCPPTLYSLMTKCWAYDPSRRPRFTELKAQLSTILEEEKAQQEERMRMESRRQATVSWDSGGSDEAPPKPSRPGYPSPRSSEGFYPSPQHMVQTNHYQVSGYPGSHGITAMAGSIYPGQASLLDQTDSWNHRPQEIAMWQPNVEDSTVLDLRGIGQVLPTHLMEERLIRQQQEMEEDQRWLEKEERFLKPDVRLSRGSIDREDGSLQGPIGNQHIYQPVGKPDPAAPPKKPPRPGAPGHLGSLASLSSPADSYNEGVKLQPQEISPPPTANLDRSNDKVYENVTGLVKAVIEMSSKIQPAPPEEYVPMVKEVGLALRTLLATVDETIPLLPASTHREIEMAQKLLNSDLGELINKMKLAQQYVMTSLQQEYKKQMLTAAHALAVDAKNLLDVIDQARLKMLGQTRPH
72 kDa type IV collagenase (Homo sapiens), sequence (P08253 110-660 limits assumed): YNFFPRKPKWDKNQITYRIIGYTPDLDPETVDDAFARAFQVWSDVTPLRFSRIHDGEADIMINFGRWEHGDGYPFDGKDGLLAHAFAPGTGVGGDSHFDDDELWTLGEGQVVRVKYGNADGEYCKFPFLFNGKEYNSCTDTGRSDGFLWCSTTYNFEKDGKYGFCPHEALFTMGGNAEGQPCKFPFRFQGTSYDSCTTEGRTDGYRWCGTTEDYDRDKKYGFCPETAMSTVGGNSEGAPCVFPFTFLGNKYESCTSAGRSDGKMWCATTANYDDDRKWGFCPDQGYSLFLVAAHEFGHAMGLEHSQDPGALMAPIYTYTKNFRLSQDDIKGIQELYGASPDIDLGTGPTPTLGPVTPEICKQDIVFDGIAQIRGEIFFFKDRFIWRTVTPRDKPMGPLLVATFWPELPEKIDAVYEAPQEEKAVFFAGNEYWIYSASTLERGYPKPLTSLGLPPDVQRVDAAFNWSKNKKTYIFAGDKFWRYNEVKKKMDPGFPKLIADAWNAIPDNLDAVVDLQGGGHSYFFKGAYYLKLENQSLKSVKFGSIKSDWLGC
Matrix metalloproteinase-9 (Homo sapiens), sequence (P14780 whole entry): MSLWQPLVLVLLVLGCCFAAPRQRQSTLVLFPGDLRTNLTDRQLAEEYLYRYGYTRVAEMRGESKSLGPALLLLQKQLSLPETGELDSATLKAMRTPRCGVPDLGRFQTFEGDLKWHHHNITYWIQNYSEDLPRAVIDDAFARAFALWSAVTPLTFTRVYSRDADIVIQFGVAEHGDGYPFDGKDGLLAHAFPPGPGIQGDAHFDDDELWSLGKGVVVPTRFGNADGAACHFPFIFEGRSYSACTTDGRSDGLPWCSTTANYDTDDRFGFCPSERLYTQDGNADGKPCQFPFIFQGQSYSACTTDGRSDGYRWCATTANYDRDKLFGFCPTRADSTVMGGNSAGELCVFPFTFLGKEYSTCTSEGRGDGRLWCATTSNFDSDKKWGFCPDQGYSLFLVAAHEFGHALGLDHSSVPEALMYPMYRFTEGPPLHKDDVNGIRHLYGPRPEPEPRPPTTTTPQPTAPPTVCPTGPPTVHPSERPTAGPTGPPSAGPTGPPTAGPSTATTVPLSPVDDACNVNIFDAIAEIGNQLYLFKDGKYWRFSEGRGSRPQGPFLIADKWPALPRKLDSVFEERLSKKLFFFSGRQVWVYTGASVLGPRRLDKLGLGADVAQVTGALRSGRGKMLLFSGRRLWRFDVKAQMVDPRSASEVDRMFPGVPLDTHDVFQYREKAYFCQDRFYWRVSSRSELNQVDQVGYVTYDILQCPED

| inhibition [4] | inhibition [10] | inhibition [12] | SMILES | Activity [6] | inhibition [9] | inhibition [11] | Activity [13] | Activity [14] | Activity [16] | Activity [21] | further results |
| --- | --- | --- | --- | --- | --- | --- | --- | --- | --- | --- | --- |
| – | – | – | S=C(S)N1CCCC1 | – | – | – | – | – | – | – | Activity [1]: Active; Activity [2]: Active |
| Dose-dependent effect | Dose-dependent effect | Active | O=c1oc2cc(O)cc(O)c2c2oc3cc(O)c(O)cc3c12 | Active | Active | Dose-dependent effect | Active | Dose-dependent effect | Active | Active | inhibition [3]: Active; Activity [5]: Active; Activity [7]: Active; Activity [8]: Active; Activity [15]: Active; inhibition [17]: Active; Activity [18]: Active; Activity [19]: Active; inhibition [20]: Active |
| – | – | – | COc1cccc(-c2cc(=O)c3ccccc3o2)c1N | – | – | – | – | – | – | – | Activity [22]: Active; Activity [23]: Active |
| Dose-dependent effect | Dose-dependent effect | Active | COc1cc(O)c2c(c1)oc(=O)c1c3cc(O)c(O)cc3oc21 | Active | Active | Dose-dependent effect | Active | Dose-dependent effect | Active | Active | Activity [24]: Active; inhibition [25]: Active; Activity [26]: Active; Activity [27]: Active |
